Test results reported in BindingDB's records for doi:10.1021/jm049620r (University of Florida, 2004).
Bridge positions count the residues as written; N and C are the ends. Peptide text beside a SMILES is read from it.

Target: Melanocyte-stimulating hormone receptor (Mus musculus, UniProt Q01727)
Assay: Agonistic activity against mouse Melanocortin 1 Receptor
Method in brief: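 HEK-293 cells stably expressing the receptor (G418 selection), transiently transfected with a CRE/β-galactosidase reporter. Lysates read with ONPG at OD405 and normalized to protein content and forskolin (10^-4 M) response. EC50 from nonlinear least-squares fit, at least three independent experiments.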

Chain of Melanocyte-stimulating hormone receptor (Q01727 whole entry): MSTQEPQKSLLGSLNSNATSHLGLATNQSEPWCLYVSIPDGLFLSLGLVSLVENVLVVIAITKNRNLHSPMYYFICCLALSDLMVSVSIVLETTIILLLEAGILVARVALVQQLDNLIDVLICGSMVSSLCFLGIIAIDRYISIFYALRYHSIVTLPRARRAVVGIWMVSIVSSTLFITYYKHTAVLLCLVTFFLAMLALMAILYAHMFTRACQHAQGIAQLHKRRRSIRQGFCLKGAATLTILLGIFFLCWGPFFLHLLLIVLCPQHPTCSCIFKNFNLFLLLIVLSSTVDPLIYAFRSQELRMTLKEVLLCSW

EC50: 5.12 µM
Structure (SMILES): C[C@@H]1NC(=O)[C@H](CC(N)=O)NC(=O)[C@H](Cc2ccccc2)NC(=O)[C@H](Cc2ccccc2)NC(=O)[C@H](CCCNC(=N)N)NC(=O)[C@@H](NC(=O)[C@@H](N)Cc2ccc(O)cc2)CSSC[C@@H](C(=O)N[C@@H](Cc2ccc(O)cc2)C(N)=O)NC(=O)[C@H](Cc2ccccc2)NC1=O (H-YCRFFNAFCY-NH2; disulfide 2-9)
